Rows were chosen to be rich in hits. Some 1.8% of all compounds tested hit in one or more screens of this group.
M4 PAM: potentiates acetylcholine response at human M4 receptor | hit rate 0.4% among 360,000 | activation, % at 3 µM | CHO-K1 hM4/Gqi5, Fluo-8 calcium fluorescence, ACh EC20; 0% = ACh EC20, 100% = maximal ACh | P08173;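 active means activation above its plate's cutoff, the mean activation of sample wells plus 3 SD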
Target sequence (P08173 whole entry, looked up): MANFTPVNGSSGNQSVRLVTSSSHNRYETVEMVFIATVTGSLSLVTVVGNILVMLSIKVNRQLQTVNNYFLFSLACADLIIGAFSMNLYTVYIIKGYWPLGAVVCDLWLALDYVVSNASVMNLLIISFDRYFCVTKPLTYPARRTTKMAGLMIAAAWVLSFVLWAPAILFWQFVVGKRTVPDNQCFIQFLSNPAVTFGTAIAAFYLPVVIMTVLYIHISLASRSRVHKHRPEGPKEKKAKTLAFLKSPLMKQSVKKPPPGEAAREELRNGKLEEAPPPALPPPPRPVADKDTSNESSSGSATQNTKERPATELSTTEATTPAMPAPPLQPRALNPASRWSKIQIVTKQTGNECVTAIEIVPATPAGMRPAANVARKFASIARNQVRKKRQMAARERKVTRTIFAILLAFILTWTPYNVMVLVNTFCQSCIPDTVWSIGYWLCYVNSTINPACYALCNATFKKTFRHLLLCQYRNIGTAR
M5 PAM: CHRM5 positive allosteric modulation; P08912; CHO-K1 hM5, Fluo-8 calcium, ACh EC20 PAM; 0% = ACh EC20, 100% = ACh EC100; activation, % at 3 µM; hit rate 0.3% among 360,000;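 active means activation above the run cutoff, the mean activation of all test compounds plus 3 SD, cut at about 18% in these data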
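System: CHO-K1 hM5 cells. Reagent: acetylcholine, EC20 level. Compound dosing: single dose, 3 µM nominal final test concentration. Timing: Post-acetylcholine fluorescence recording 140 s. Detection: Fluo-8 calcium fluorescence. Read-out: % activation, ACh-normalized. Benchmarks: ACh EC20 and EC100 wells. Repeats: singlicate, one well per test compound.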
M4 ag: CHRM4 agonism in calcium assay | P08173 | CHO-K1 hM4/Gqi5, Fluo-8 calcium fluorescence; vehicle 0%, full acetylcholine response 100% | activation, % at 3 µM | hit rate 0.14% among 360,000;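 active means activation above the run mean over all test wells plus 3 SD, cut at about 32% in these data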;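 further: peak over basal fluorescence ratio per well then scaled between controls; 0% = DMSO wells and 100% = acetylcholine at EC100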
M4 antag: blocks acetylcholine activation of human M4 receptor; inhibition, % at 3 µM; CHO-hM4 cells, ACh EC80, Fluo-8 calcium fluorescence; hit rate 0.73% among 360,000;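 active means inhibition above its plate's cutoff, the mean inhibition of sample wells plus 3 SD, cut at about 27% in these data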;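 further: 0% = acetylcholine EC80 with DMSO and 100% = DMSO without agonist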
M5 ag: CHRM5 agonism in calcium assay. P08912. CHO-K1 hM5 cells, Fluo-8 calcium fluorescence; 0% DMSO wells, 100% maximal acetylcholine response. activation, % at 3 µM. hit rate 0.19% among 360,000;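 active means activation above the run's mean over test compounds plus 3 SD, cut at about 23% in these data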;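 further: signal is peak over basal fluorescence ratio across the kinetic read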
CHRM5 antagonist: blocks acetylcholine activation of human M5 receptor; inhibition, % at 3 µM; hit rate 0.59% among 360,000; AID 624040; P08912; CHO-hM5 cells, Fluo-8 calcium fluorescence, ACh EC80;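 active means inhibition above a per-plate cutoff, the mean of that plate's test compounds plus 3 SD, cut at about 27% in these data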;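 further: 0% = acetylcholine EC80 with DMSO and 100% = DMSO without agonist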
The depositor's hits bear a star; ! = a repeat was not active.

SMILES	M4 PAM	M5 PAM	M4 ag	M4 antag	M5 ag	CHRM5 antagonist
O=C(Nc1ccc(Cl)c(Cl)c1)Nc1ccccc1O	-9	-25	18	16	3	42*
N#CC1=C(N)Oc2cc(O)ccc2C1c1ccc(Br)s1 (stereo unspecified)	0	-21	14	-10	29*	9
COc1ccccc1CNc1nc(NCc2cccc(OC)c2OC)c2sccc2n1	-12	-20	16	22	2	31*
CC(=O)c1c(N2CCCC2)nc(=S)n(-c2ccccc2)c1C	-17	-4	1	47*	-8	5
COc1ccc([C@H]2CC(=O)C=C(c3ccc(C)c(F)c3)C2)cc1	6	1	0	3	-4	9
CCC(C)(C)C1CCc2[nH]nc(C(=O)NCCNC(=O)OC(C)(C)C)c2C1 (stereo unspecified)	4	-2	1	-2	-3	17
C[C@H]1CN([C@@H](C)CO)C(=O)c2cccc(NC(=O)Nc3ccc(C(F)(F)F)cc3)c2O[C@H]1CN(C)C	17	21*	0	-1	2	-5
CCCCNc1c(-c2ccc(SC3CCCCC3)c(OC)c2)nc2ccc(C)cn12	-5	-8	4	35*!	4	8
CC1CN(C(=O)CCCN2C(=O)c3ccccc3C2=O)CC(C)O1 (stereo unspecified)	0	-3	0	-13	-2	16
CCCCCCn1c(N)c(C#N)c2ccc([N+](=O)[O-])cc2c1=O	-6	2	1	5	-1	3
O=C(O)CCC(=O)Nc1sc2c(c1C(=O)Nc1ccccc1)CCCCC2	9	10	7	40*	7	17
O=C(COc1ccccc1[N+](=O)[O-])c1ccccc1	3	-6	1	2	-2	13
CCCCOc1ccc(SCCCN2CCOCC2)cc1	-8	-6	4	10	-9	18
CN(C)c1nc(OCCOC(=O)c2ccccc2)nc(N(C)C)n1	1	-5	0	2	26*	-6
CCNc1ccc(C(=O)OC(C(=O)NC(N)=O)C(C)C)cc1[N+](=O)[O-] (stereo unspecified)	3	5	1	-10	2	-1
COC(=O)CNC(=O)CNC(=O)Nc1ccccc1	3	9	-1	6	-3	2
COc1ccc(S(=O)(=O)Nc2ccc3c(c2)OCO3)cc1OC	0	1	2	-3	1	1
O=C1NC(=S)NC1=Cc1ccccc1O	-20	-27	134*	13	110*	31*
Cc1c(N2C(=O)C3C4C=CC(C4)C3C2=O)c(=O)n(-c2ccccc2)n1C (stereo unspecified)	13	9	1	-6	5	4
CCOC(=O)CSc1nc(C)c2ccccc2n1	-4	-2	0	4	0	5
COc1ccccc1NC(=O)CSc1nnc(COc2ccc(Cl)cc2)o1	-4	3	3	-5	1	6
CCOc1ccccc1NC(=O)Nc1ccc2c(c1)CCC2	20*	10	0	-4	-2	0
Cc1ccc(NS(=O)(=O)c2ccc(C(=O)N3CCCC(C(F)(F)F)C3)cc2)cc1 (stereo unspecified)	-6	-12	34*	14	54*	13
COc1cccc(C(=O)NCCC(=O)NCc2cc(=O)n(C)c(=O)n2C)c1	-2	9	0	-1	-3	-7
O=C(O)CNC(=O)c1ccc(N2CCOCC2)cc1[N+](=O)[O-]	-2	1	0	0	-1	7
SMILES	M4 PAM	M5 PAM	M4 ag	M4 antag	M5 ag	CHRM5 antagonist
COc1cc(Cl)ccc1OCc1cc(C(=O)N2CCCCCC2)no1	0	-3	3	-22	-6	10
Cc1ccc(CCNC(=O)CN2CCN(Cc3ccccc3F)C2=O)cc1	30*	3	2	-8	-5	-2
C[C@@H]1[C@H]2[C@@H](O[C@@H]3O[C@H](CO)[C@@H](O)[C@H](O)[C@H]3O)OC=C(C(=O)O)[C@H]2C[C@@H]1O	5	-1	0	-12	1	5
Cn1cnc(S(=O)(=O)Nc2ccc(Cl)c(C(F)(F)F)c2)c1	15*	11	1	6	-5	-16
CCOc1ccccc1NC(=O)CSc1nnc(NC(=O)c2ccco2)s1	22*	10	1	2	-1	-16
Cc1cccc(N2C(=O)CC(N3CCN(Cc4ccc5c(c4)OCO5)CC3)C2=O)c1 (stereo unspecified)	6	18*	1	-1	-3	16
O=C(CN1C(=O)c2ccccc2S1(=O)=O)c1ccc2c(c1)OCCO2	-2	21*	2	-7	2	-16
Cc1ccc(NC(=O)C2CCN(S(=O)(=O)c3ccc4c(c3)NC(=O)C(C)S4)CC2)cc1C (stereo unspecified)	-14	-13	14	20	-3	36*
Cn1c(SCc2c(Cl)cccc2Cl)nnc1-c1ccc2nonc2c1	26*	0	11	24	-11	3
COc1cc(CNCCCN2CCOCC2)c(Br)cc1OCC(=O)Nc1ccccc1C	4	2	2	-3	-1	6
COc1cccc(C(=O)NC(=S)Nc2ccc(N3CCCC3)cc2)c1	-10	-2	0	-15	-5	7
CC(C)(C)C1CCC2(CC1)CC(=O)c1ccccc1O2 (stereo unspecified)	3	-2	1	2	1	11
Cc1ccc(C(=O)c2sc3nc4c(cc3c2N)CCC4)cc1	21*	5	1	-6	-1	-4
CCNC(=O)CN(C1CCCCC1)S(C)(=O)=O	22*	12	3	-4	1	-12
CC1Oc2ccccc2N(CC(=O)N2CCCc3ccccc32)C1=O (stereo unspecified)	0	4	3	-7	-5	-5
O=[N+]([O-])c1ccccc1C=NNc1ccccc1	-2	1	-1	6	-4	14
NC(=O)c1ccc(NC(=O)C2CC2)cc1	22*	6	3	-7	1	-9
CCOC(=O)c1ccc(NC(=O)c2nc[nH]c2C(=O)N(CC)CC)cc1	22*	4	2	-5	3	2
Cn1c(-c2ccc3c(c2)OCO3)cnc1NCc1ccc(Cl)cc1	-28	-10	1	14	-7	3
